Assay results reported in the RNAGym collection of RNA variant scans (doi:10.1126/science.aae0568).
Variants at the floor of the assay were thinned out.

B1: tRNA (parent)
chain: GUUCCGUUGGCGUAAUGGUAACGCGUCUCCCUCCUAAGGAGAAGACUGCGGGUUCGAGUCCCGUACGGAACG

Variants of: B1
Assay: yeast fitness relative to wild type (ratio to wild type); higher = fitter; tRNA-Arg(CCU), competitive growth, 37 C, YPD
In short: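 Variants of the tRNA-Arg(CCU) gene were chemically synthesised with a 3% per-site mutation rate across 69 sites and placed at the native genomic locus in Saccharomyces cerevisiae. Six parallel replicates of the pooled strains were competed in YPD at 37°C for 24 hours, and gene amplicons from the start and end populations were read by 100-nucleotide paired-end sequencing. Darwinian fitness relative to wild type was derived from changes in genotype frequencies. Genotypes required ≥ 100 starting reads, and estimates < 0.5 were set to 0.5.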

Row | Variant | yeast fitness
1 | A14U C22G C60G | ≤ 0.5
2 | C11A A15G A20G A37C G50A G67C | ≤ 0.5
3 | G9A U16C A69C | 0.763
4 | C5G U7C | 0.787
5 | C5G C30U C34U A37U G68C | ≤ 0.5
6 | C22U C27U G44C | 0.659
7 | C4G U54A | 0.572
8 | U13C C29A C33G U35C G51A | 0.503
9 | G9U A14C C24U U35C C46G G52A C61A | ≤ 0.5
10 | U3G A15U | 0.633
11 | U2G C29G C31A G67A | ≤ 0.5
12 | G9A A40C C66U | 0.719
13 | G12A U35A | 0.706
14 | G6A G25C C33U G48A G63A | ≤ 0.5
15 | C5U G6C A36C G48C C62U | 0.546
16 | C4U C5A U13A C31U C34U C66U | ≤ 0.5
17 | G17C C24G G38C | ≤ 0.5
18 | G6C G18C C22U C34G A36U A57C C66U | ≤ 0.5
19 | U35C A42G | 0.761
20 | A14U C33G A42C C49U C55G | ≤ 0.5
21 | G6A U13C C22G C55G | ≤ 0.5
22 | G12A A15U C22A U26A G58A | 0.629
23 | U54C G56C | 0.593
24 | G18C A42C U54A | ≤ 0.5

Row | Variant | yeast fitness
25 | U59G C60A | 0.509
26 | G6C A21G | 0.857
27 | A21U G56C | 0.579
28 | A15G C29A A57C | ≤ 0.5
29 | C46A C55A G63A | 0.575
30 | G9A G23C G39C | ≤ 0.5
31 | A14G C22G U35G A40C A70U | ≤ 0.5
32 | U26C G51C | 0.663
33 | C4G A20U C31G A65U | ≤ 0.5
34 | U32A A40C A69C | 0.562
35 | C30G G39A G58U C62A | ≤ 0.5
36 | G6C C31A G68C | 0.502
37 | U7A A43U G52C | ≤ 0.5
38 | C27A A37C | 0.597
39 | U2A C11U A70C | 0.587
40 | C11U C27U G52C C55G | ≤ 0.5
41 | A14C U19A G39C | ≤ 0.5
42 | C4A A40U A42G C55G | ≤ 0.5
43 | C30U G48C | 0.872
44 | U16A A20C C29G G63A G68C | ≤ 0.5
45 | C33G C34U | 0.563
46 | C29U C31G C34A | ≤ 0.5
47 | C4A A65U A69U | 0.774
48 | G9A C31A G50C | 0.604

Row | Variant | yeast fitness
49 | C5A U19A G38C A57C C62U | ≤ 0.5
50 | U2C A37G A40G A45U | ≤ 0.5
51 | A21U C30G C61U | ≤ 0.5
52 | C34U C46G | 0.705
53 | G12C G58A A65U | 0.72
54 | G18C A37U G48C C49A | ≤ 0.5
55 | C24G C61U | 0.59
56 | U2A A15U G17C G51A | ≤ 0.5
57 | G25A A43C A70G | 0.745
58 | U3A G58C C60U C66G | ≤ 0.5
59 | A57G C60U | 0.838
60 | C31U | 0.986
61 | A20U C31A C33G U47C C60A | ≤ 0.5
62 | U3A A36G A70C | 0.991
63 | U7A C27U C30A A69U | ≤ 0.5
64 | C31G A69G | 1.02
65 | U26A A36G A37G C46G C49U U54C A70G | 0.754
66 | C24G C34G G50C C61U | ≤ 0.5
67 | C11U C34A A57G | 0.548
68 | U3G C22A | 0.682
69 | C24U C31G A43G | 0.69
70 | C5U G12C A43G G56A | ≤ 0.5
71 | A40C A45G U59A | 0.573
72 | C22G G58C C61U | 0.616

Row | Variant | yeast fitness
73 | G9A C22U G48A C60G A65C | ≤ 0.5
74 | G17A C29U C33U C60G A65G | ≤ 0.5
75 | U3A G52C | 0.645
76 | G12C G39C G50C C61G | ≤ 0.5
77 | U3C A42C A65U | 0.651
78 | U8G C27U C31U C33A G67C | ≤ 0.5
79 | G25A C31A C62U | 0.586
80 | C5G A14C C29A C31G A36G U54A | ≤ 0.5
81 | C4G C11G | 0.623
82 | A21C C30U | 0.734
83 | U3A C4A A20C C29A C66U | ≤ 0.5
84 | C24U C30U C49U U53C | ≤ 0.5
85 | C5A A21C A43U C46G G50U C61G | ≤ 0.5
86 | G12C U47A G68C | 0.533
87 | C4U G56A C60U | ≤ 0.5
88 | U19A G25C C33A A37G | ≤ 0.5
89 | C5G G67A | 0.86
90 | C24A C31U A42C G50A | ≤ 0.5
91 | U26C A37G C60A | ≤ 0.5
92 | C4U A43G C46U | 0.994
93 | C4U G12A C24A G67C | ≤ 0.5
94 | U2C U13C C27A G58C G63C | ≤ 0.5
95 | U13A U54C C62U G68C | ≤ 0.5
96 | A15C A40G A65G | 0.511

Row | Variant | yeast fitness
97 | U35C A36G A45C | 0.825
98 | C11G A42U A43C C55A C66U | ≤ 0.5
99 | U7C G48A G68U A70C | 0.542
100 | G6A G23U C24G U35A G48C | ≤ 0.5
101 | C30G C49U G67C | ≤ 0.5
102 | C5G C29G | 0.779
103 | C29U G48A | 0.986
104 | G17C U64C | 0.845
105 | C11A C29G A57G C66A | ≤ 0.5
106 | G10A G25A C29G C31U | ≤ 0.5
107 | G44C G67U | 0.855
108 | C5G U13G C29U A40G | ≤ 0.5
109 | A20C C31G G58C | 0.92
110 | U7A C11G U28G U32A G38C | ≤ 0.5
111 | C46G G56A | 1.03
112 | C4U C11G C55U G58A | ≤ 0.5
113 | C5A G10C U19C C24G | ≤ 0.5
114 | U28A G58C | 0.798
115 | A14U C22U A36U | 0.571
116 | C11A U13A A20G G68C A69C | 0.626
117 | U7C A15U C49U C62U | 0.673
118 | U7C C31G | 0.81
119 | U2G G67A | 0.901
120 | U16C A20C | 0.995

Row | Variant | yeast fitness
121 | G12C A40G G50C C62U | 0.756
122 | G17A C22A G63A | ≤ 0.5
123 | A40C U54C | 0.963
124 | U13C C30G | 0.578
125 | C4G A37C | 0.773
126 | U2A C31G A65U A69C | ≤ 0.5
127 | C30G G50A | 0.72
128 | A20C C29G U35C | ≤ 0.5
129 | C5G G9C A42G U54C | 0.641
130 | U47G G51A | 0.588
131 | C4A C5G A20C A40U | 0.5
132 | G6A G12C C34U A70U | 0.671
133 | C11U C49U A65C | 0.727
134 | C31G C61U G67A | ≤ 0.5
135 | A14G C61U A70U | 0.835
136 | U7G A43U C46A | 0.603
137 | C27U C62U A65U | 0.718
138 | C29G C33G U35G G44A | 0.628
139 | A20G A21C A43U G50A G52U A69C | ≤ 0.5
140 | C11A A20U C61U | 0.558
141 | U3C U32C A42U | 0.686
142 | G9A C11G C22U A40G A70G | ≤ 0.5
143 | U32C C33U A42U | 0.66
144 | G10C G18A C66U | ≤ 0.5

Row | Variant | yeast fitness
145 | U7G G39C A70U | 0.553
146 | C24U A42U G67A | 0.567
147 | A36G A45G | 0.944
148 | U3G G44C U54A | ≤ 0.5
149 | G10C U26A C49U | ≤ 0.5
150 | C34U U35C A40G U47C | ≤ 0.5
151 | A40G A43G G44C C66U | ≤ 0.5
152 | C24A G39C A57U A70C | ≤ 0.5
153 | C31U U32C C34U A57C | ≤ 0.5
154 | U8A U32G A37G U54G G56A | ≤ 0.5
155 | C11G U19A A21G C27U G39C C60A | ≤ 0.5
156 | A21C U32C C46U | 0.849
157 | G23C A42C U47A C49G A69U A70U | ≤ 0.5
158 | C46U C55A C66U | 0.555
159 | C5G U7C C49U | 0.524
160 | A14G C29U A57C | ≤ 0.5
161 | U26C G48A A57G C61G | 0.501
162 | C31A A40U U53G G56C C62G | ≤ 0.5
163 | G6C U35A G44C C60A | ≤ 0.5
164 | C46G C62U C66U | 0.746
165 | C22G G50U A57G | ≤ 0.5
166 | C4U C30A A57G | 0.806
167 | U19A G25A A43C U53G G63C | ≤ 0.5
